ChEMBL document CHEMBL3627607, “A Novel Pyrazolopyridine with in Vivo Activity in Plasmodium berghei- and Plasmodium falciparum-Infected Mouse Models from Structure-Activity Relationship Studies around the Core of Recently Identified Antimalarial Imidazopyridazines” (J Med Chem, 2015)
The source made the active and inactive calls. No cut-off for these calls is given here.

How the values were obtained:
Plasmodium falciparum [1] = experiment: Antiplasmodial activity against Plasmodium falciparum 3D7 infected in po dosed non-myelodepleted NOD-SCID IL2Rgammanull mouse engrafted with human erythrocytes assessed as reduction of parasitemia level administered qd for 4 days; assay type: functional; conditions: 3D7, po, 96 h
Procedure, shortened: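 P. falciparum-infected engrafted NSG mice were dosed orally once daily for four consecutive days. Blood parasitemia was monitored, and a 90% effective dose was derived along with the blood exposure at that dose.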

Plasmodium falciparum [2] = experiment: Antiplasmodial activity against multidrug resistant Plasmodium falciparum K1 infected in human erythrocytes after 48 hrs by [3H]-hypoxanthine incorporation assay; assay type: functional, organism-based
Plasmodium falciparum [3] = experiment: Antiplasmodial activity against drug sensitive Plasmodium falciparum NF54 infected in human erythrocytes after 48 hrs by [3H]-hypoxanthine incorporation assay; assay type: functional, organism-based
Liver microsome [4] = experiment: Metabolic stability of the compound in human liver microsomes assessed as compound remaining at 0.1 uM after 30 mins by LC-MS/MS analysis; assay type: ADME; conditions: 0.5 h
Liver microsome [5] = experiment: Metabolic stability of the compound in rat liver microsomes assessed as compound remaining at 0.1 uM after 30 mins by LC-MS/MS analysis; assay type: ADME; conditions: 0.5 h
[6] = Metabolic stability of the compound in mouse liver microsomes assessed as compound remaining at 0.1 uM after 30 mins by LC-MS/MS analysis; assay type: ADME; conditions: 0.5 h
[7] = target: Voltage-gated inwardly rectifying potassium channel KCNH2 (Homo sapiens, UniProt Q12809); experiment: Inhibition of human ERG potassium channel by ionworks patch-clamp electrophysiology assay
Chain of Voltage-gated inwardly rectifying potassium channel KCNH2 (Q12809 whole entry): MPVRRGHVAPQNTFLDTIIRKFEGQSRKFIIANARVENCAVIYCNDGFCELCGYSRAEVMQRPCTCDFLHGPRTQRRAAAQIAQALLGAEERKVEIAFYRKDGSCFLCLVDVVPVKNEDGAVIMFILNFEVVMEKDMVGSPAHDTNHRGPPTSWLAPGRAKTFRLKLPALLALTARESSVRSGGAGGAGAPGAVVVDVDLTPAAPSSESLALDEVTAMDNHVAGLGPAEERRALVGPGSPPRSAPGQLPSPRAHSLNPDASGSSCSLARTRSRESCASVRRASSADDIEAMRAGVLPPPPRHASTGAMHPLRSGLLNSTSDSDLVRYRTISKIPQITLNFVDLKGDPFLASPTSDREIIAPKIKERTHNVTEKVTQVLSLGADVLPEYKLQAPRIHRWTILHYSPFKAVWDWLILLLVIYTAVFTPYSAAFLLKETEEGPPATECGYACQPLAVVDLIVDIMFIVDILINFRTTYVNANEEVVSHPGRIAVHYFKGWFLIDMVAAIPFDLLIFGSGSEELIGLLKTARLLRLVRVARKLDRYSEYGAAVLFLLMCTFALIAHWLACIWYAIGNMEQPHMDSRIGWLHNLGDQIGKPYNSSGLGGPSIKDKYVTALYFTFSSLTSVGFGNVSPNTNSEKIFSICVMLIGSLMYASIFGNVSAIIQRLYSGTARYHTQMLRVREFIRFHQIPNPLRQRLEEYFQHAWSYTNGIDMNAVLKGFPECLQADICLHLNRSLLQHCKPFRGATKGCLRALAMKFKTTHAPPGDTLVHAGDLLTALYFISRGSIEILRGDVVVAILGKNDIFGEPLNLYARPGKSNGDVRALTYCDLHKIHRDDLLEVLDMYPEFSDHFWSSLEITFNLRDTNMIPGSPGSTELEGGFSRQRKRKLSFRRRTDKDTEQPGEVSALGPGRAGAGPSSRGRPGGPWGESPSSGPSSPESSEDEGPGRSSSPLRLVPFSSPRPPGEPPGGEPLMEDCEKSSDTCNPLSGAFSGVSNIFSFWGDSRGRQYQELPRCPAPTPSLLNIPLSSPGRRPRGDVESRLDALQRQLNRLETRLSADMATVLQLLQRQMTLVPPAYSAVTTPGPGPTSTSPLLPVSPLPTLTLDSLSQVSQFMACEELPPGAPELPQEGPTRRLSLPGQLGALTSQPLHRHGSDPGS

Plasmodium berghei [8] = experiment: Antiplasmodial activity against Plasmodium berghei ANKA expressing GFP infected in mouse assessed as reduction of parasitemia level at 50 mg/kg, po qd for 4 days measured on day 4 post last dose by flow cytometric analysis relative to control; assay type: functional; set-up: scale not given: the % may be the effect or the level left
Procedure, shortened: (§1)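 Mice (n = 3) infected with GFP-transfected P. berghei ANKA. Test agents were suspended in HPMC vehicle (0.5% w/v hydroxypropylmethylcellulose, 0.5% v/v benzyl alcohol, 0.4% v/v Tween 80, 0.9% w/v NaCl in water). Dosed orally at 4, 24, 48 and 72 h post-infection. Parasitemia read by flow cytometry on day 4 (96 h), detection limit 0.1%. Activity = control-minus-treated mean % parasitemia, relative to control.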

Plasmodium berghei [9] = experiment: Antiplasmodial activity against Plasmodium berghei ANKA expressing GFP infected in mouse assessed as means survival days at 50 mg/kg, po qd for 4 days; assay type: functional
Procedure, shortened: (§2)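 Mice (n = 3) infected with GFP-transfected P. berghei ANKA. Compounds dissolved or suspended in HPMC vehicle (0.5% w/v hydroxypropylmethylcellulose, 0.5% v/v benzyl alcohol, 0.4% v/v Tween 80, 0.9% w/v NaCl in water). Dosed orally 4, 24, 48 and 72 h after infection. Parasitemia read by flow cytometry (detection limit 0.1%). Survival recorded as mean survival time in days.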

Plasmodium berghei [10] = experiment: Antiplasmodial activity against Plasmodium berghei ANKA expressing GFP infected in mouse assessed as mouse cured from disease at 50 mg/kg, po qd for 4 days; assay type: functional, organism-based
Plasmodium berghei [11] = experiment: Antiplasmodial activity against Plasmodium berghei ANKA expressing GFP infected in mouse assessed as reduction of parasitemia level at 10 mg/kg, po qd for 4 days measured on day 4 post last dose by flow cytometric analysis relative to control; assay type: functional; set-up: scale not given: the % may be the effect or the level left; procedure, shortened: as §1
Plasmodium berghei [12] = experiment: Antiplasmodial activity against Plasmodium berghei ANKA expressing GFP infected in mouse assessed as means survival days at 10 mg/kg, po qd for 4 days; assay type: functional; procedure, shortened: as §2
Plasmodium berghei [13] = experiment: Antiplasmodial activity against Plasmodium berghei ANKA expressing GFP infected in mouse assessed as reduction of parasitemia level at 3 mg/kg, po qd for 4 days measured on day 4 post last dose by flow cytometric analysis relative to control; assay type: functional; set-up: scale not given: the % may be the effect or the level left; procedure, shortened: as §1
Plasmodium berghei [14] = experiment: Antiplasmodial activity against Plasmodium berghei ANKA expressing GFP infected in mouse assessed as means survival days at 3 mg/kg, po qd for 4 days; assay type: functional; procedure, shortened: as §2
Plasmodium berghei [15] = experiment: Antiplasmodial activity against Plasmodium berghei ANKA expressing GFP infected in mouse assessed as reduction of parasitemia level at 30 mg/kg, po qd for 4 days; assay type: functional; set-up: scale not given: the % may be the effect or the level left
Plasmodium berghei [16] = experiment: Antiplasmodial activity against Plasmodium berghei ANKA expressing GFP infected in mouse assessed as means survival days at 30 mg/kg, po qd for 4 days; assay type: functional
[17] = Selectivity index, ratio of IC50 for CHO cells to IC50 for multidrug resistant Plasmodium falciparum K1; assay type: toxicity, cell-based; conditions: hamster, read-out: Ratio IC50
[18] = Selectivity index, ratio of IC50 for CHO cells to IC50 for Plasmodium falciparum NF54; assay type: toxicity, cell-based; conditions: hamster, read-out: Ratio IC50
[19] = Selectivity index, ratio of IC50 for African green monkey VERO cells to IC50 for multidrug resistant Plasmodium falciparum K1; assay type: toxicity, cell-based; conditions: read-out: Ratio IC50
[20] = Selectivity index, ratio of IC50 for African green monkey VERO cells to IC50 for Plasmodium falciparum NF54; assay type: toxicity, cell-based; conditions: read-out: Ratio IC50
Plasmodium berghei [21] = experiment: Antiplasmodial activity against sporozoite stage of Plasmodium berghei expressing luciferase infected in human HepG2-A16-CD81EGFP cells preincubated with cells for 18 hrs followed by protozoal infection measured after 48 hrs by bioluminescence assay; assay type: functional, organism-based
Procedure, shortened: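 HepG2 cells were pretreated 18 h with compound, then infected with freshly dissected luciferase-expressing P. berghei sporozoites. After a further 48 h with compound, viability of exoerythrocytic forms and of HepG2 host cells was read by bioluminescence.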

[22] = Solubility of the compound in 0.01M HCl at pH 2 by Nephelometric analysis; assay type: physicochemical; conditions: buffer

Q: For `CCc1nc(N)nc(N)c1-c1ccc(Cl)cc1` [PYRIMETHAMINE], which ED90 (Plasmodium falciparum [1]) is on record?
A: 0.9 mg/kg

Q: For `CS(=O)(=O)c1ccc(-c2cnc3ccc(-c4cccc(S(C)(=O)=O)c4)cn23)cc1`, which IC50 (Plasmodium falciparum [2]) is on record?
A: 113 nM

Q: And the IC50 (Plasmodium falciparum [3])?
A: 150 nM

Q: And the Stability (Liver microsome [4])?
A: Stable

Q: And the Stability (Liver microsome [5])?
A: Stable

Q: And the Stability [6]?
A: Stable

Q: What about the IC50 [7] of the same compound?
A: 4800 nM

Q: For `CS(=O)(=O)c1ccc(-c2cnn3ccc(-c4cccc(C(F)(F)F)c4)nc23)cc1`, which IC50 (Plasmodium falciparum [2]) is on record?
A: 43 nM

Q: And the IC50 (Plasmodium falciparum [3])?
A: 48 nM

Q: And the Stability (Liver microsome [4])?
A: Stable

Q: And the Stability (Liver microsome [5])?
A: Stable

Q: And the Stability [6]?
A: Stable

Q: Which IC50 (Plasmodium falciparum [3]) does the source give for `CS(=O)(=O)c1ccc(-c2cnn3ccc(-c4cccc(C(F)(F)F)c4)cc23)cc1` here?
A: 98 nM

Q: And the Stability (Liver microsome [4])?
A: Stable

Q: What about the Stability (Liver microsome [5]) of the same compound?
A: Stable

Q: And the Stability [6]?
A: Stable

Q: For `C[S+]([O-])c1ccc(-c2cnc3ccc(-c4cccc(S(=O)(=O)C5CC5)c4)nn23)cc1` (centres undefined), which Stability (Liver microsome [4]) is on record?
A: Stable

Q: What about the Stability (Liver microsome [5]) of the same compound?
A: Stable

Q: And the Stability [6]?
A: Stable

Q: What about the Activity (Plasmodium berghei [8]) of the same compound?
A: 99.8%

Q: What about the MSD (Plasmodium berghei [9]) of the same compound?
A: >30 days

Q: What about the Activity (Plasmodium berghei [10]) of the same compound?
A: Active

Q: And the Activity (Plasmodium berghei [11])?
A: 99.6%

Q: And the MSD (Plasmodium berghei [12])?
A: 8 days

Q: What about the Activity (Plasmodium berghei [13]) of the same compound?
A: 98%

Q: And the MSD (Plasmodium berghei [14])?
A: 7 days

Q: Which IC50 (Plasmodium falciparum [3]) does the source give for `CS(=O)(=O)c1ccc(-c2nnc3ccc(-c4cccc(S(C)(=O)=O)c4)nn23)cc1` here?
A: > 2340 nM

Q: For `CS(=O)(=O)c1ccc(-c2cnn3c2NC(c2cccc(C(F)(F)F)c2)CC3)cc1` (centres undefined), which IC50 (Plasmodium falciparum [3]) is on record?
A: < 100 nM

Q: Which results are given for `CS(=O)(=O)c1ccc(-c2nnc3ccc(-c4cccc(S(C)(=O)=O)c4)cn23)cc1`?
A: IC50 (Plasmodium falciparum [2]): > 1000 nM; IC50 (Plasmodium falciparum [3]): > 1000 nM

Q: Which IC50 (Plasmodium falciparum [2]) does the source give for `CS(=O)(=O)c1ccc(-c2cnc3ncc(-c4cccc(S(C)(=O)=O)c4)cn23)cc1` here?
A: > 1000 nM

Q: And the IC50 (Plasmodium falciparum [3])?
A: > 1000 nM

Q: Which IC50 (Plasmodium falciparum [2]) does the source give for `CS(=O)(=O)c1ccc(-c2cnc3ccc(-c4cccc(C(F)(F)F)c4)nn23)cc1` here?
A: 46 nM

Q: What about the IC50 (Plasmodium falciparum [3]) of the same compound?
A: 60 nM

Q: And the Stability (Liver microsome [4])?
A: Stable

Q: What about the Stability (Liver microsome [5]) of the same compound?
A: Stable

Q: And the Stability [6]?
A: Stable

Q: And the Activity (Plasmodium berghei [8])?
A: 99.8%

Q: What about the MSD (Plasmodium berghei [9]) of the same compound?
A: >30 days

Q: And the Activity (Plasmodium berghei [10])?
A: Active

Q: What about the Activity (Plasmodium berghei [11]) of the same compound?
A: 70%

Q: And the MSD (Plasmodium berghei [12])?
A: 7 days

Q: What about the Activity (Plasmodium berghei [13]) of the same compound?
A: <40%

Q: And the MSD (Plasmodium berghei [14])?
A: 4 days

Q: With `C[C@H]1[C@H](OC(=O)CCC(=O)O)O[C@@H]2O[C@@]3(C)CC[C@H]4[C@H](C)CC[C@@H]1[C@@]24OO3` [ARTESUNATE] as the compound, how does the IC50 (Plasmodium falciparum [2]) read?
A: 4 nM

Q: And the IC50 (Plasmodium falciparum [3])?
A: 3 nM

Q: And the Activity (Plasmodium berghei [15])?
A: 99%

Q: What about the MSD (Plasmodium berghei [16]) of the same compound?
A: 10 days

Q: And the ED90 (Plasmodium falciparum [1])?
A: 11.1 mg/kg

Q: Which selectivity ratio [17] does the source give for `CS(=O)(=O)c1ccc(-c2cnc3ccc(-c4cccc(S(C)(=O)=O)c4)nn23)cc1` here?
A: > 1000

Q: And the selectivity ratio [18]?
A: > 1000

Q: And the selectivity ratio [19]?
A: > 1000

Q: And the selectivity ratio [20]?
A: > 1000

Q: What about the Stability (Liver microsome [4]) of the same compound?
A: Stable

Q: What about the Stability (Liver microsome [5]) of the same compound?
A: Stable

Q: What about the Stability [6] of the same compound?
A: Stable

Q: And the IC50 [7]?
A: 900 nM

Q: What about the Activity (Plasmodium berghei [8]) of the same compound?
A: 99.8%

Q: And the MSD (Plasmodium berghei [9])?
A: 7 days

Q: And the IC50 (Plasmodium berghei [21])?
A: 4.1 nM

Q: With `CS(=O)(=O)c1ccc(-c2cnc3ccc(-c4cccc(S(=O)(=O)C5CC5)c4)nn23)cc1` as the compound, how does the Stability (Liver microsome [4]) read?
A: Stable

Q: And the Stability (Liver microsome [5])?
A: Stable

Q: What about the Stability [6] of the same compound?
A: Stable

Q: Which Activity (Plasmodium berghei [15]) does the source give for `O[C@@H](c1cc(C(F)(F)F)nc2c(C(F)(F)F)cccc12)[C@H]1CCCCN1` (relative stereo) [(S,R)-MEFLOQUINE] here?
A: 99.9%

Q: And the MSD (Plasmodium berghei [16])?
A: 29 days

Q: And the ED90 (Plasmodium falciparum [1])?
A: 7.7 mg/kg

Q: Which IC50 (Plasmodium falciparum [2]) does the source give for `CS(=O)(=O)c1ccc(-c2nnc3ccc(-c4cccc(C(F)(F)F)c4)cn23)cc1` here?
A: > 1000 nM

Q: What about the IC50 (Plasmodium falciparum [3]) of the same compound?
A: > 1000 nM

Q: What does the source list for `CS(=O)(=O)c1ccc(-c2cnc3cnc(-c4cccc(S(C)(=O)=O)c4)cn23)cc1`?
A: IC50 (Plasmodium falciparum [3]): 877 nM; Stability (Liver microsome [4]): Stable; Stability (Liver microsome [5]): Stable; Stability [6]: Stable; solubility [22]: soluble

Q: With `CCN(CC)CCCC(C)Nc1ccnc2cc(Cl)ccc12` (centres undefined) [CHLOROQUINE] as the compound, how does the ED90 (Plasmodium falciparum [1]) read?
A: 4.3 mg/kg

Q: Which IC50 (Plasmodium falciparum [2]) does the source give for `CS(=O)(=O)c1ccc(-c2cnn3ccc(-c4cccc(S(C)(=O)=O)c4)nc23)cc1` here?
A: 2.2 nM

Q: What about the IC50 (Plasmodium falciparum [3]) of the same compound?
A: 2.6 nM

Q: What about the Stability (Liver microsome [4]) of the same compound?
A: Stable

Q: And the Stability (Liver microsome [5])?
A: Stable

Q: What about the Stability [6] of the same compound?
A: Stable
